This is an account of results in PubChem BioAssay.

Activity calls are given as the source filed them.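 The calls were made as follows, unless noted: active = viability at or under a set limit in both replicates, limit being median viability minus 3 SD (cut at about 48% in these data, passing the limit was not always enough); inconclusive = at or under the limit in just one replicate; inactive = at or above the limit in both replicates.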

Assay [1] can be described thus: Her2 expression decrease, cell viability multiplex – SKBR3 breast tumor cells, AlphaScreen, ATP viability, primary screen (AID 461;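 active = Her2 level under about 52% in both replicate screens, with viability over 70% of control, limit read from the data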;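 as to Her2 level: lower value means less Her2 protein in the cells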;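 as to viability: percent of carrier control wells set as 100% viability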). The settings on record: SKBR3 Her2 protein level, 18-24 h, measured here: SKBR3 viability, ATP luminescence, at 10 µM. (In Alpha technology, singlet oxygen from a donor bead excites a nearby acceptor bead.)
Assay [2] has as its target Receptor tyrosine-protein kinase erbB-2 (Homo sapiens) (UniProt P04626). The assay is described as above. The settings on record: 18-24 h, at 10 µM, stronger effect = lower value.
Assay [3] can be described thus: reduced viability of SK-BR-3 breast cancer cells – cell-based, 24 h, human, pilot screen (AID 572;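 active = viability at or below 10% of carrier control in both of two separate runs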;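 also: compound exposure lasted between 18 and 24 h rather than exactly 24 h; 100% = carrier-treated control wells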). The settings on record: SK-BR-3 viability, CellTiter-Glo luminescence, at 10 µM, stronger effect = lower value. For orientation: Cellular ATP, detected with luciferase, serves as a proxy for viable cell number.
Assay [4] can be described thus: HUVEC growth inhibition – cell-based, human, primary screen (AID 575;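 active = viability at or below 30% in both replicate assays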;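 also: 100% = median of untreated cell wells with 0.1% DMSO on each plate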). The settings on record: HUVEC proliferation, CellTiter-Glo luminescence, 72 h; at 10 µM; stronger effect = lower value. The procedure, abridged: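 Test system: HUVEC primary cells. Quantity: 1250 endothelial cells in each well. Dosing: single-point 10 µM, DMSO 0.1% final. Incubation: 72 h treatment at 37 °C. Measured by: CTG luminescence. Control set: DMSO cell controls and MePR drug controls. Plate: collagen-coated 384-well format.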

Assay [5] in a line: H69AR cell proliferation blockers – human, duplicate replicates, primary screen (AID 580).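 Also: 100% = mean luminescence of untreated wells and 0% = no signal.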 The settings on record: H69AR lung tumor cells viability, ATP luminescence, 72 h; at 10 µM; stronger effect = lower value.
The nature of assay [6]: MRP1 drug-resistance reversers in H69AR cells – cell-based, doxorubicin co-treatment, pilot screen (AID 601;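 active = viability loss from added drug above about 55%, and viability with drug at most 40%, in both replicates, limit read from the data, passing the limit was not always enough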). The settings on record: CellTiter-Glo, 72 h, at 10 µM; for differential viability (reversal): stronger effect = higher value.
The nature of assay [7]: yeast transport mutant growth inhibition pilot in 384-well plates, post-Golgi transport modulator project (AID 636; in the data active = inhibition above about 31%). The settings on record: absorbance 615 nm, about 18 h, stronger effect = higher value.
Assay [8] in a line: growth suppression of yeast trafficking mutant, preliminary HTS, modulators of trafficking downstream of Golgi apparatus project, 1536-format plate, OD 615 nm (AID 637; in the data active = inhibition above about 30%). The settings on record: yeast transport mutant growth, absorbance 615 nm, 18 h; stronger effect = higher value.
[9] abbreviates: H69AR cells + 2 uM doxorubicin, measured here: viability with 2 uM doxorubicin, stronger effect = lower value.
[10] abbreviates: H69AR cells, compound alone cytotoxicity.

Receptor tyrosine-protein kinase erbB-2 (Homo sapiens), sequence (P04626 whole entry, looked up): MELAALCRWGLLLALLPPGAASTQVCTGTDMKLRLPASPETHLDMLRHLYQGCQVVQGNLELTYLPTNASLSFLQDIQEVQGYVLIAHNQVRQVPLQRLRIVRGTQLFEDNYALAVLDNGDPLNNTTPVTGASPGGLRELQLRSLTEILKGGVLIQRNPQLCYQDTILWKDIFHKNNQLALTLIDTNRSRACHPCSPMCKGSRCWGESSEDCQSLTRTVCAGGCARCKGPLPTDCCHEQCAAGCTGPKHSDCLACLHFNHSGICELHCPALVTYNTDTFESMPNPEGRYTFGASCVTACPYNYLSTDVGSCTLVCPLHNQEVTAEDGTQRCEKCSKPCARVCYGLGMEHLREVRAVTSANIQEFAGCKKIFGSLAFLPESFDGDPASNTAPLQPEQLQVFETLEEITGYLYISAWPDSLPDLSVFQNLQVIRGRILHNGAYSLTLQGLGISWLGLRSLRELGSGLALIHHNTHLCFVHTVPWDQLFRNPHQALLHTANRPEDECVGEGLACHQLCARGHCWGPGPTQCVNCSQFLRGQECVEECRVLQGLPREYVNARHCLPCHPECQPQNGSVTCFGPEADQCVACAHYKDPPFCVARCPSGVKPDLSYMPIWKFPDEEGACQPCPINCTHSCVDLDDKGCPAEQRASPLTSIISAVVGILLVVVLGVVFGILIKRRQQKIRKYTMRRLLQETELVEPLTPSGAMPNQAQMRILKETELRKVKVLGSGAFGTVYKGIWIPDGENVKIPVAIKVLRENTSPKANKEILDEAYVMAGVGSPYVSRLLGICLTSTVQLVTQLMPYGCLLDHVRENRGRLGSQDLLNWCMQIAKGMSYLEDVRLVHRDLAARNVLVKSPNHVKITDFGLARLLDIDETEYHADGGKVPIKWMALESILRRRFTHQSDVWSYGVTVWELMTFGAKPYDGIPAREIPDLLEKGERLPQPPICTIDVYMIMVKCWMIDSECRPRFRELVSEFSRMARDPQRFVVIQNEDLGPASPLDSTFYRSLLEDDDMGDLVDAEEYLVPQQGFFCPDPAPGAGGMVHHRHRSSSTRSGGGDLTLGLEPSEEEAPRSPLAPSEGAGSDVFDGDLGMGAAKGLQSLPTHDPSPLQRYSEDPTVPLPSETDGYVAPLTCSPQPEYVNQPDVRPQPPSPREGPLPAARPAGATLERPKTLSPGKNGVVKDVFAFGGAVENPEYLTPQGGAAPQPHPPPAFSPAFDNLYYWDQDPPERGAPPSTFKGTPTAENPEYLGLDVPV

On to `COc1cc(C2CC(=O)NC3=C2C(=O)CC(C)(C)C3)ccc1O` (stereo not given), for which the viability is 89.5% in assay [1]; 89.5% (inactive) in assay [3]; 82.7% (inactive) in assay [4]; 109% (inactive) in assay [5]; 89.5% in assay [6] (setting [9]); 109% in assay [6] (setting [10]). The Her2 level in assay [2] is 93.5% (inactive). The differential viability (reversal) in assay [6] (H69AR cells + 2 uM doxorubicin) was 19.9% (inactive). The inhibition in assay [7] was -3.82% (inactive); in assay [8] it was -4.17% (inactive).
In the case of `CCOC(=O)c1cnc(SCC)[nH]c1=O`, the viability in assay [1] is 84.5%; in assay [3], 84.5% (inactive); in assay [4], 84.4% (inactive); in assay [5], 97% (inactive); in assay [6] (setting [9]), 103%; in assay [6] (setting [10]), 97%. In assay [2], the Her2 level was 101% (inactive). In assay [6] (H69AR cells + 2 uM doxorubicin), the differential viability (reversal) was -5.68% (inactive). Further, the results for the inhibition in assay [7] and in assay [8] were -1.92% (inactive) and -8% (inactive), respectively.
With `NCCN1CCN(CCN)CC1`, the viability in assay [1] was 106%; in assay [3], 106% (inactive); in assay [4], 84.6% (inactive); in assay [5], 93.7% (inactive); in assay [6] (setting [9]) it was 81.4%; in assay [6] (setting [10]), 93.7%. For the same compound, in assay [2], the Her2 level is 77% (inactive). The differential viability (reversal) in assay [6] (H69AR cells + 2 uM doxorubicin) was 12.2% (inactive). The inhibition was -3.87% (inactive) in assay [7] and 2.38% (inactive) in assay [8].
Consider `CC1=NC(Nc2nc(C)c3ccccc3n2)=NC(C)(C)C1`, for which the viability in assay [1] was 78.5%; in assay [3], 78.5% (inactive); in assay [4], 74.3% (inactive); in assay [5] it was 62.4% (inactive); in assay [6] (setting [9]), 77%; in assay [6] (setting [10]), 62.4%. Moreover, in assay [2], the Her2 level was 72.5% (inactive). In assay [6] (H69AR cells + 2 uM doxorubicin), the differential viability (reversal) was -14.6% (inactive). Besides, the inhibition in assay [7] is -0.39% (inactive); in assay [8], -7.38% (inactive).
Take `O=c1[nH]cnc2c1C1(CCCC1)Cc1ccccc1-2`: the viability in assay [1] is 95.5%; in assay [3], 95.5% (inactive); in assay [4], 93.1% (inactive); in assay [5] it was 100% (inactive); in assay [6] (setting [9]) it was 88.7%; in assay [6] (setting [10]), 100%. For the same compound, the Her2 level in assay [2] is 90% (inactive). For the same compound, the differential viability (reversal) in assay [6] (H69AR cells + 2 uM doxorubicin) is 11.5% (inactive). Further, the inhibition in assay [7] is -0.26% (inactive); in assay [8], -0.5% (inactive).
Regarding `CC(=O)N1CCc2cc(Br)cc(S(=O)(=O)NCCCN3CCCC(C)C3)c21` (stereo not given), the viability in assay [1] was 83%; in assay [3], 83% (inactive); in assay [4] it was 89.9% (inactive); in assay [5], 91.8% (inactive); in assay [6] (setting [9]), 91.7%; in assay [6] (setting [10]), 91.8%. Besides, in assay [2], the Her2 level is 93% (inactive). In addition, the differential viability (reversal) in assay [6] (H69AR cells + 2 uM doxorubicin) is 0.035% (inactive). The inhibition in assay [7] was -2.57% (inactive); in assay [8], -3.93% (inactive).
In the case of `CC(C)C1Cc2c(C#N)c(N)sc(=S)c2CO1` (stereo not given), the viability in assay [1] was 85%; in assay [3] it was 85% (inactive); in assay [4], 64.2% (inactive); in assay [5], 93.9% (inactive); in assay [6] (setting [9]) it was 96.2%; in assay [6] (setting [10]) it was 93.9%. In addition, the Her2 level in assay [2] was 108% (inactive). Moreover, the differential viability (reversal) in assay [6] (H69AR cells + 2 uM doxorubicin) is -2.34% (inactive). In addition, the inhibition in assay [7] is -4.03% (inactive); in assay [8], -2.13% (inactive).
For `CCOc1ncccc1C(=O)OCC(=O)Nc1ncc(C(F)(F)F)cc1Cl`, the viability in assay [1] was 99.5%; in assay [3], 99.5% (inactive); in assay [4] it was 97.2% (inactive); in assay [5], 93.8% (inactive); in assay [6] (setting [9]), 94.3%; in assay [6] (setting [10]) it was 93.8%. For the same compound, the Her2 level in assay [2] is 95% (inactive). Also, in assay [6] (H69AR cells + 2 uM doxorubicin), the differential viability (reversal) was -0.51% (inactive). Moreover, the inhibition was -1.58% (inactive) in assay [7] and 7.9% (inactive) in assay [8].
Turning to `O=C(c1ccc2ccccc2n1)N1CCN(c2ccccc2)CC1`, the viability in assay [1] was 88.5%; in assay [3], 88.5% (inactive); in assay [4] it was 100% (inactive); in assay [5], 112% (inactive); in assay [6] (setting [9]), 98.6%; in assay [6] (setting [10]) it was 112%. Also, the Her2 level in assay [2] was 86% (inactive). The differential viability (reversal) in assay [6] (H69AR cells + 2 uM doxorubicin) was 13.8% (inactive). In addition, the results for the inhibition in assay [7] and in assay [8] were -4.19% (inactive) and -3.61% (inactive), respectively.
`COc1cccc(CNC(=O)C2CCN(S(=O)(=O)c3ccc(F)cc3)CC2)c1`: the viability was 128% in assay [1]; 128% (inactive) in assay [3]; 95.1% (inactive) in assay [4]; 97.5% (inactive) in assay [5]; 105% in assay [6] (setting [9]); 97.5% in assay [6] (setting [10]). Further, the Her2 level in assay [2] was 98.5% (inactive). Besides, the differential viability (reversal) in assay [6] (H69AR cells + 2 uM doxorubicin) was -7.57% (inactive). The inhibition in assay [7] was -2.37% (inactive); in assay [8], 0.48% (inactive).
In the case of `COc1ccc(CCNC(=O)C2CCN(C(=O)N(C)C)CC2)cc1OC`, the viability in assay [1] is 86.5%; in assay [3], 86.5% (inactive); in assay [4] it was 108% (inactive); in assay [5], 92.8% (inactive); in assay [6] (setting [9]), 91.2%; in assay [6] (setting [10]), 92.8%. Moreover, the Her2 level in assay [2] is 117% (inactive). Also, the differential viability (reversal) in assay [6] (H69AR cells + 2 uM doxorubicin) was 1.61% (inactive). In addition, the figures for the inhibition in assay [7] and in assay [8] were -2.05% (inactive) and -4.67% (inactive), respectively.
As to `Cn1c2ccccc2c2c(C(=O)NCCCN3CCCC3=O)cn(C3CCCCC3)c(=O)c21`, the viability in assay [1] was 86%; in assay [3], 86% (inactive); in assay [4], 95.9% (inactive); in assay [5], 83.7% (inactive); in assay [6] (setting [9]), 80.7%; in assay [6] (setting [10]), 83.7%. In addition, in assay [2], the Her2 level was 88.5% (inactive). Also, the differential viability (reversal) in assay [6] (H69AR cells + 2 uM doxorubicin) is 3.06% (inactive). For the same compound, the inhibition was -4.53% (inactive) in assay [7] and -0.49% (inactive) in assay [8].
As to `O=C(c1ccccc1F)N1CCN(Cc2cccc(Cl)c2)CC1`, the viability in assay [1] is 101%; in assay [3], 101% (inactive); in assay [4] it was 107% (inactive); in assay [5] it was 100% (inactive); in assay [6] (setting [9]), 83.6%; in assay [6] (setting [10]), 100%. In addition, the Her2 level in assay [2] is 104% (inactive). For the same compound, the differential viability (reversal) in assay [6] (H69AR cells + 2 uM doxorubicin) was 16.8% (inactive). Further, the values for the inhibition in assay [7] and in assay [8] were -5.32% (inactive) and -2.86% (inactive), respectively.
With `OCCNc1nc2ccc(Cl)cc2[nH]1`, the viability in assay [1] was 84%; in assay [3], 84% (inactive); in assay [4], 108% (inactive); in assay [5] it was 107% (inactive); in assay [6] (setting [9]), 97.9%; in assay [6] (setting [10]), 107%. Also, the Her2 level in assay [2] was 100% (inactive). For the same compound, in assay [6] (H69AR cells + 2 uM doxorubicin), the differential viability (reversal) is 9.03% (inactive). Further, the inhibition in assay [7] was -6.89% (inactive); in assay [8], 5.08% (inactive).

The viability is a read-out of living cells in per cent, often relative to untreated cells. As usually defined, the inhibition is the drop in the measured response relative to a control, in per cent.
